Measurements as given in ChEMBL document CHEMBL1140733, “Comprehensive study of sansalvamide A derivatives and their structure-activity relationships against drug-resistant colon cancer cell lines” (J Med Chem, 2008).
Square brackets hold non-standard residues; d marks the D form. Peptide text beside a SMILES is read from it. * marks the point of attachment. dNMeF = CN[C@H](Cc1ccccc1)C(=O)O; Cbz = O=C(OCc1ccccc1)*; Bn = c1ccc(C*)cc1

Key:
HCT-116 [1] = assay: Cytotoxicity against multidrug-resistant human HCT116 cells by thymidine incorporation assay; assay type: functional, cell-based
In short: (§1)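 Cells (3000/well) were plated in IMDM (HCT-116), RPMI 1640 (HCT-15) or MEM (WS-1), each with L-glutamine, 10% FBS and 0.1% penicillin-streptomycin. Compounds in DMSO (1% in all wells) were added after about 6 h and left for 72 h, with 3H-thymidine pulsed for the last 16 h. Uptake was scintillation-counted against DMSO controls. IC50 came from four-concentration curves, three experiments in quadruplicate.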

HCT-15 [2] = assay: Cytotoxicity against multidrug-resistant human HCT15 cells by thymidine incorporation assay; assay type: functional, cell-based; in short: as §1
HCT-116 [3] = assay: Cytotoxicity against multidrug-resistant human HCT116 cells at 1 uM by thymidine incorporation assay; assay type: functional
In short: (§2)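 HCT-116 cells were grown in IMDM and HCT-15 in RPMI 1640, each with L-glutamine, 10% FBS and penicillin-streptomycin, at 3000 cells/well. Compound was applied at 1 µM in 1% DMSO for 72 h total, with 3H-thymidine added for the final 16 h. Percent growth inhibition versus DMSO controls was scintillation-counted, averaging three wells in each of three assays.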

HCT-15 [4] = assay: Cytotoxicity against multidrug-resistant human HCT15 cells at 1 uM by thymidine incorporation assay; assay type: functional; in short: as §2

Structure (SMILES) | IC50 (HCT-116 [1]) | IC50 (HCT-15 [2]) | inhibition at 1 µM (HCT-116 [3]) | inhibition at 1 µM (HCT-15 [4])
CC(C)C[C@@H]1NC(=O)[C@H](Cc2ccccc2)NC(=O)[C@@H](CC(C)C)N(C)C(=O)[C@H](C(C)C)NC(=O)[C@H](CC(C)C)NC1=O (HELM PEPTIDE1{F.L.L.V.[CC(C)C[C@H](C(=O)[*:2])N(C)[*:1]]}$PEPTIDE1,PEPTIDE1,1:R1-5:R2$$$V2.0) | > 50 µM | > 50 µM | 25% | 33%
CC(C)C[C@@H]1NC(=O)[C@H](Cc2ccccc2)NC(=O)[C@@H](CC(C)C)NC(=O)[C@H](C(C)C)NC(=O)[C@H](CC(C)C)NC1=O (HELM PEPTIDE1{F.L.L.V.[dL]}$PEPTIDE1,PEPTIDE1,1:R1-5:R2$$$V2.0) | > 50 µM | > 50 µM | 18% | 10%
CC(C)C[C@@H]1NC(=O)[C@H](Cc2ccccc2)NC(=O)[C@H](CC(C)C)N(C)C(=O)[C@H](C(C)C)NC(=O)[C@H](CC(C)C)NC1=O (HELM PEPTIDE1{F.L.L.V.[meL]}$PEPTIDE1,PEPTIDE1,1:R1-5:R2$$$V2.0) | > 50 µM | > 50 µM | 20% | 3%
CC(C)C[C@@H]1NC(=O)[C@@H](CC(C)C)NC(=O)[C@H](Cc2ccccc2)NC(=O)[C@H](CC(C)C)NC(=O)[C@@H](C(C)C)NC1=O (HELM PEPTIDE1{F.[dL].L.[dV].L}$PEPTIDE1,PEPTIDE1,1:R1-5:R2$$$V2.0) | – | – | 16% | 20%
CC(C)C[C@@H]1NC(=O)[C@H](C(C)C)NC(=O)[C@@H](CC(C)C)NC(=O)[C@@H](CC(C)C)NC(=O)[C@H](Cc2ccccc2)NC1=O (HELM PEPTIDE1{F.[dL].[dL].V.L}$PEPTIDE1,PEPTIDE1,1:R1-5:R2$$$V2.0) | – | – | 28% | 40%
CC(C)C[C@@H]1NC(=O)[C@H](C(C)C)NC(=O)[C@H](CC(C)C)N(C)C(=O)[C@@H](CC(C)C)NC(=O)[C@H](Cc2ccccc2)NC1=O (HELM PEPTIDE1{F.[dL].[meL].V.L}$PEPTIDE1,PEPTIDE1,1:R1-5:R2$$$V2.0) | – | – | 23% | 30%
CC(C)C[C@@H]1NC(=O)[C@H](CC(C)C)N(C)C(=O)[C@H](Cc2ccccc2)NC(=O)[C@H](CC(C)C)N(C)C(=O)[C@H](C(C)C)NC1=O (HELM PEPTIDE1{F.[meL].L.V.[meL]}$PEPTIDE1,PEPTIDE1,1:R1-5:R2$$$V2.0) | – | – | 20% | 0%
CC(C)C[C@@H]1NC(=O)[C@@H](C(C)C)NC(=O)[C@H](CC(C)C)NC(=O)[C@H](CC(C)C)N(C)C(=O)[C@H](Cc2ccccc2)NC1=O (HELM PEPTIDE1{F.[meL].L.[dV].L}$PEPTIDE1,PEPTIDE1,1:R1-5:R2$$$V2.0) | – | – | 38% | 19%
CC(C)C[C@@H]1NC(=O)[C@H](C(C)C)N(C)C(=O)[C@H](CC(C)C)NC(=O)[C@H](CC(C)C)N(C)C(=O)[C@H](Cc2ccccc2)NC1=O (HELM PEPTIDE1{F.[meL].L.[meV].L}$PEPTIDE1,PEPTIDE1,1:R1-5:R2$$$V2.0) | – | – | 18% | 15%
CC(C)C[C@@H]1NC(=O)[C@@H](Cc2ccccc2)NC(=O)[C@@H](CC(C)C)NC(=O)[C@@H](C(C)C)NC(=O)[C@H](CCCCN)NC1=O (HELM PEPTIDE1{K.[dV].[dL].[dF].L}$PEPTIDE1,PEPTIDE1,1:R1-5:R2$$$V2.0) | – | – | 2% | 17%
CC(C)C[C@@H]1NC(=O)[C@H](CC(C)C)NC(=O)[C@@H]2Cc3ccccc3CN2C(=O)[C@H](CC(C)C)NC(=O)[C@H](C(C)C)NC1=O (HELM PEPTIDE1{L.L.V.L.[Tic]}$PEPTIDE1,PEPTIDE1,1:R1-5:R2$$$V2.0) | – | – | 3% | 27%
CC(C)C[C@@H]1NC(=O)[C@H](CC(C)C)NC(=O)[C@@H](Cc2ccccc2)NC(=O)[C@H](CC(C)C)NC(=O)[C@H](C(C)C)NC1=O (HELM PEPTIDE1{L.L.V.L.[dF]}$PEPTIDE1,PEPTIDE1,1:R1-5:R2$$$V2.0) | > 50 µM | > 50 µM | 30% | 26%
CC(C)C[C@@H]1NC(=O)[C@H](CC(C)C)NC(=O)[C@@H](Cc2c[nH]c3ccccc23)NC(=O)[C@H](CC(C)C)NC(=O)[C@H](C(C)C)NC1=O (HELM PEPTIDE1{L.L.V.L.[dW]}$PEPTIDE1,PEPTIDE1,1:R1-5:R2$$$V2.0) | – | – | 2% | 9%
CC(C)C[C@@H]1NC(=O)[C@H](CC(C)C)NC(=O)[C@@H](Cc2ccccc2)NC(=O)[C@@H](CC(C)C)NC(=O)[C@@H](C(C)C)NC1=O (HELM PEPTIDE1{L.L.[dV].[dL].[dF]}$PEPTIDE1,PEPTIDE1,1:R1-5:R2$$$V2.0) | – | – | 44% | 35%
CC(C)C[C@@H]1NC(=O)[C@@H](Cc2ccccc2)NC(=O)[C@H](C(C)C)NC(=O)[C@@H](CC(C)C)NC(=O)[C@@H](CC(C)C)NC1=O (HELM PEPTIDE1{L.[dL].[dL].V.[dF]}$PEPTIDE1,PEPTIDE1,1:R1-5:R2$$$V2.0) | – | – | 32% | 0%
CC[C@@H]1NC(=O)[C@H](CC(C)C)NC(=O)[C@H](CC(C)C)NC(=O)[C@H](Cc2ccccc2)NC(=O)[C@H](CC(C)C)NC1=O (HELM PEPTIDE1{[Abu].L.F.L.L}$PEPTIDE1,PEPTIDE1,1:R1-5:R2$$$V2.0) | – | – | 1% | 8%
CC[C@@H]1NC(=O)[C@H](CC(C)C)NC(=O)[C@H](CC(C)C)NC(=O)[C@H](Cc2ccccc2)NC(=O)[C@@H](CC(C)C)NC1=O (HELM PEPTIDE1{[Abu].[dL].F.L.L}$PEPTIDE1,PEPTIDE1,1:R1-5:R2$$$V2.0) | – | – | 13% | 8%
CC(C)[C@@H]1NC(=O)[C@H](CC2CCCCC2)NC(=O)[C@H](CO)NC(=O)[C@H](Cc2ccccc2)NC(=O)[C@@H](Cc2ccccc2)N(C)C1=O (HELM PEPTIDE1{[Cha].V.[CN([C@H](Cc1ccccc1)C(=O)[*:2])[*:1]].F.S}$PEPTIDE1,PEPTIDE1,1:R1-5:R2$$$V2.0) | – | – | 34% | 20%
CC(C)C[C@@H]1C(=O)N[C@H](CC(C)C)C(=O)N(C)[C@H](C(C)C)C(=O)N[C@H](CC(C)C)C(=O)N[C@H](Cc2ccccc2)C(=O)N1C (HELM PEPTIDE1{[dF].[CC(C)C[C@H](C(=O)[*:2])N(C)[*:1]].[dL].[CC(C)[C@H](C(=O)[*:2])N(C)[*:1]].[dL]}$PEPTIDE1,PEPTIDE1,1:R1-5:R2$$$V2.0) | – | – | 43% | 48%
CC(C)C[C@@H]1C(=O)N[C@H](CC(C)C)C(=O)N[C@H](C(C)C)C(=O)N[C@H](CC(C)C)C(=O)N[C@H](Cc2ccccc2)C(=O)N1C (HELM PEPTIDE1{[dF].[CC(C)C[C@H](C(=O)[*:2])N(C)[*:1]].[dL].[dV].[dL]}$PEPTIDE1,PEPTIDE1,1:R1-5:R2$$$V2.0) | – | – | 42% | 28%
CC(C)C[C@H]1NC(=O)[C@@H](Cc2ccccc2)NC(=O)[C@@H](CC(C)C)NC(=O)[C@@H](C(C)C)N(C)C(=O)[C@@H](CC(C)C)NC1=O (HELM PEPTIDE1{[dF].[dL].[dL].[CC(C)[C@H](C(=O)[*:2])N(C)[*:1]].[dL]}$PEPTIDE1,PEPTIDE1,1:R1-5:R2$$$V2.0) | – | – | 18% | 31%
CC(C)C[C@@H]1C(=O)N[C@H](Cc2ccccc2)C(=O)N[C@H](CC(C)C)C(=O)N[C@H](CC(C)C)C(=O)N[C@H](C(C)C)C(=O)N1C (HELM PEPTIDE1{[dF].[dL].[dL].[dV].[CC(C)C[C@H](C(=O)[*:2])N(C)[*:1]]}$PEPTIDE1,PEPTIDE1,1:R1-5:R2$$$V2.0) | – | – | 1% | 4%
CC(C)C[C@H]1NC(=O)[C@@H](Cc2ccccc2)NC(=O)[C@@H](CC(C)C)NC(=O)[C@@H](C(C)C)NC(=O)[C@@H](CC(C)C)NC1=O (HELM PEPTIDE1{[dF].[dL].[dL].[dV].[dL]}$PEPTIDE1,PEPTIDE1,1:R1-5:R2$$$V2.0) | – | – | 27% | 15%
CC(C)C[C@@H]1NC(=O)[C@H](Cc2ccccc2)NC(=O)[C@H](CC(C)C)NC(=O)[C@H](C(C)C)NC(=O)[C@H](CCCCNC(=O)OCc2ccccc2)NC1=O (cyclo(FLK(Cbz)VL)) | – | – | 46% | 41%
CC(C)C[C@@H]1NC(=O)[C@H](Cc2ccccc2)NC(=O)[C@@H](Cc2ccccc2)N(C)C(=O)[C@H](C(C)C)NC(=O)[C@H](CCCCNC(=O)OCc2ccccc2)NC1=O (cyclo(FLK(Cbz)V[dNMeF])) | – | – | 38% | 14%
CC(C)C[C@@H]1NC(=O)[C@H](Cc2ccccc2)NC(=O)[C@H](CC(C)C)NC(=O)[C@@H](C(C)C)NC(=O)[C@H](CCCCNC(=O)OCc2ccccc2)NC1=O (cyclo(FLK(Cbz)[dV]L)) | – | – | 16% | 3%
CC(C)[C@@H]1NC(=O)[C@H](Cc2ccccc2)NC(=O)[C@@H](COCc2ccccc2)NC(=O)[C@H](C(C)C)NC(=O)[C@H](C(C)C)NC1=O (cyclo(FVVV[dS](Bn))) | – | – | 25% | 30%
CC(C)[C@@H]1NC(=O)[C@H](Cc2ccccc2)NC(=O)[C@H](C(C)C)NC(=O)[C@@H](COCc2ccccc2)NC(=O)[C@H](C(C)C)NC1=O (cyclo(FVV[dS](Bn)V)) | – | – | 17% | 14%
CC(C)C[C@@H]1NC(=O)[C@@H](Cc2ccccc2)NC(=O)[C@@H](CC(C)C)NC(=O)[C@@H](C(C)C)NC(=O)[C@H](CCCCNC(=O)OCc2ccccc2)NC1=O (cyclo(K(Cbz)[dV][dL][dF]L)) | – | – | 22% | 13%
